According to ChEMBL document CHEMBL1139130, “New C-5 substituted pyrrolotriazine dual inhibitors of EGFR and HER2 protein tyrosine kinases” (Bioorg Med Chem Lett, 2007):

Key:
[1] = target: Epidermal growth factor receptor (Homo sapiens, UniProt P00533)
[2] = target: T1, Receptor tyrosine-protein kinase erbB-2 (Homo sapiens, UniProt P04626); test: Inhibition of human recombinant cytoplasmic HER2 kinase expressed in Sf9 cells
[3] = tested on: Liver; test: Metabolic stability in mouse liver microsomes assessed as rate of metabolism per mg protein at 3 uM after 10 mins; type: ADME, Microsome
Outline: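 Test compound at 3 µM incubated 10 min with mouse liver microsomes plus NADPH. Rate of metabolism expressed as nmol min⁻¹ mg protein⁻¹.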

[4] = tested on: NCI-N87; test: Antiproliferative activity against human N87 cells; type: functional, cell-based
[5] = tested on: A2780; test: Antiproliferative activity against human A2780 cells; type: functional, cell-based
[6] = tested on: NCI-N87; test: Antitumor activity against human N87 cells xenografted athymic mouse at 60 mg/kg, sc QD for 14 days; type: functional; details: NCI-N87, po, 336 h, read-out: TGI, in the assay text read “po QD” for “sc QD”
Outline: (§1)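 Tumor cells were implanted subcutaneously in athymic mice and staged to about 100 mg before dosing, with drug given orally. […] Probability was assessed for median tumor weight at the end of treatment.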

[7] = target: Tyrosine-protein kinase Lck (Homo sapiens, UniProt P06239); test: Inhibition of LCK kinase
Tyrosine-protein kinase Lck, sequence (P06239 whole entry): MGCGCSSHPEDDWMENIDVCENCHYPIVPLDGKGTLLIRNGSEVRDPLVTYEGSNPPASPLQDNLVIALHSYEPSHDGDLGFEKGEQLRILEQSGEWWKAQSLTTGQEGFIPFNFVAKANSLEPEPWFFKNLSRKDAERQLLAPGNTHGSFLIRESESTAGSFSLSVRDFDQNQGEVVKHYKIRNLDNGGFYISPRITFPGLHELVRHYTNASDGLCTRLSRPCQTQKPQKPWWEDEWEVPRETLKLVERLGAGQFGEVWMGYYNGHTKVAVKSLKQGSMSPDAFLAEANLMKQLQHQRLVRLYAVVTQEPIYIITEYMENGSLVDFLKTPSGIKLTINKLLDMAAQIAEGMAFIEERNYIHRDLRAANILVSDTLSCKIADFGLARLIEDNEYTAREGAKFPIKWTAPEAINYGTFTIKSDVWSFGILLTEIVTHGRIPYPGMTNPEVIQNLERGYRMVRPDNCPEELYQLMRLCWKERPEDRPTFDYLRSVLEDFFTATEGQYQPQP
Outline: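 IC50 is the mean of at least three determinations, with variability around the mean below 15%.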

[8] = Antitumor activity against human GEO cells xenografted athymic mouse at 120 mg/kg, sc QD for 21 days; type: functional; details: po, 504 h, read-out: TGI, in the assay text read “po QD” for “sc QD”
Outline: as §1

[9] = Fraction unbound (%) ligand in mouse serum at 10 uM by equilibrium dialysis; type: ADME, cell-free, Plasma
[10] = Permeability across Caco-2 cell membrane; type: ADME, cell-based; details: human, read-out: permeability
[11] = target: Vascular endothelial growth factor receptor 2 (Homo sapiens, UniProt P35968); test: Inhibition of VEGFR2
Vascular endothelial growth factor receptor 2, sequence (P35968 whole entry): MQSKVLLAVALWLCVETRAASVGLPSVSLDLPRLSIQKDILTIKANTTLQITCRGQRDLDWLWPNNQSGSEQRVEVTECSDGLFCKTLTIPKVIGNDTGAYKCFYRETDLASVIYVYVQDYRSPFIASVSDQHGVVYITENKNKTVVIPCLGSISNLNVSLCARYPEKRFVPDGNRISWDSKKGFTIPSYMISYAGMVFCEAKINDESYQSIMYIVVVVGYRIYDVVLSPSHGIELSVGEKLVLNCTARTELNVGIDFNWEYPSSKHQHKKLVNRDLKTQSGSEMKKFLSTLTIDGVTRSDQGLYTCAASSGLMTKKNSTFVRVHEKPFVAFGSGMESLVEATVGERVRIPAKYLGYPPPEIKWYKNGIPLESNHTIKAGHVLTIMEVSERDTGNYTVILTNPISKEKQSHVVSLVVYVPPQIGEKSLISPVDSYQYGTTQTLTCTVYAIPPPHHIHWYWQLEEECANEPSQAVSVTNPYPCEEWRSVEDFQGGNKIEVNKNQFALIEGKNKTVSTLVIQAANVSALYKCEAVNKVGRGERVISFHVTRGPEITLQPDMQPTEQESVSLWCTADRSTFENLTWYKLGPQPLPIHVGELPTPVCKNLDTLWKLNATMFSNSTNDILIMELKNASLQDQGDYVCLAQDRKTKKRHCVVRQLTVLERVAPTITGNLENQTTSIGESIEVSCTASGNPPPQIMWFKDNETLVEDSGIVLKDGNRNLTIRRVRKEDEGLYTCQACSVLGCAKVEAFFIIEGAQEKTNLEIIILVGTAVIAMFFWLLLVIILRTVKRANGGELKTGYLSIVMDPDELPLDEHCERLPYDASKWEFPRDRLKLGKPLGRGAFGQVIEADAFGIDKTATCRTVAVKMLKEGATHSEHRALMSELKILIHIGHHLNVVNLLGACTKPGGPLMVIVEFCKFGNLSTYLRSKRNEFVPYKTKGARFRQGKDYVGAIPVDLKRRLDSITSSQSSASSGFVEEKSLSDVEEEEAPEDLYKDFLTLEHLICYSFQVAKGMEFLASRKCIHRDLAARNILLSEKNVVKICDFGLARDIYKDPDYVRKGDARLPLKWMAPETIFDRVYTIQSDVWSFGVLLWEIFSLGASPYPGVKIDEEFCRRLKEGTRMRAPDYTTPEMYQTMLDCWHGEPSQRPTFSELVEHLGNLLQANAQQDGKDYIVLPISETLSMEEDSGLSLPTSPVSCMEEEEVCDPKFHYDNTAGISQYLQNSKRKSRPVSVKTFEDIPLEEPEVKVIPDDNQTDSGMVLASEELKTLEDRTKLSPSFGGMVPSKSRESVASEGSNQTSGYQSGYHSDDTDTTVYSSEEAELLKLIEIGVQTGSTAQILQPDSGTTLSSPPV
Outline: (§2)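 Kinase panel values are IC50s reported as the mean of at least three determinations, with variability around the mean under 15%.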

[12] = Inhibition of PKA; design: species or system Homo sapiens
Outline: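 IC50 values are means of at least three determinations, with variability around the mean under 15%.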

[13] = tested on: Mus musculus; test: AUC in BALB/C mouse at 50 mg/kg, po after 4 hrs; type: ADME, organism-based, Plasma; design: time < 4 hr, dose 50 mg/kg, route oral; details: in vivo
Outline: (§3)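 Single oral 50 mg/kg dose in male Balb/C mice. AUC taken over 4 h, and plasma concentration measured at 4 h.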

[14] = Antitumor activity against human GEO cells xenografted athymic mouse at 30 mg/kg, sc QD for 21 days; type: functional; details: po, 504 h, read-out: TGI, in the assay text read “po QD” for “sc QD”
Outline: as §1

[15] = target: Hepatocyte growth factor receptor (Homo sapiens, UniProt P08581); test: Inhibition of Met kinase
Outline: as §2

[16] = Plasma concentration in BALB/C mouse at 50 mg/kg, po after 4 hrs; type: ADME, organism-based; design: dose 50 mg/kg, route oral
Outline: as §3

[17] = tested on: Mus musculus; test: Toxicity in mouse assessed as wieght loss at 240 mg/kg, po; details: in vivo
[18] = Antitumor activity against human GEO cells xenografted athymic mouse at 60 mg/kg, sc QD for 21 days; type: functional; details: po, 504 h, read-out: TGI, in the assay text read “po QD” for “sc QD”
Outline: as §1

[19] = target: T1, Receptor tyrosine-protein kinase erbB-2; test: Inhibition of HER2 phosphorylation in human N87 cells; type: cell-based; details: NCI-N87
Outline: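 N87 human gastric carcinoma cells, which overexpress EGFR and HER2, were exposed to a range of compound concentrations for 1 h. Cell lysates were then Western blotted with anti-phosphotyrosine and anti-HER2 antibodies to follow HER2 phosphorylation.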

[20] = target: MAP kinase p38 (Homo sapiens, UniProt O15264+Q15759+Q16539+P53778); test: Inhibition of p38 kinase; type: protein assay
Outline: as §2

[21] = tested on: NCI-N87; test: Antitumor activity against human N87 cells xenografted athymic mouse at 120 mg/kg, sc QD for 14 days; type: functional; details: NCI-N87, po, 336 h, read-out: TGI, in the assay text read “po QD” for “sc QD”
Outline: as §1

[22] = tested on: NCI-N87; test: Antitumor activity against human N87 cells xenografted athymic mouse at 240 mg/kg, sc QD for 14 days; type: functional; details: NCI-N87, po, 336 h, read-out: TGI, in the assay text read “po QD” for “sc QD”
Outline: as §1

[23] = Antitumor activity against human GEO cells xenografted athymic mouse at 240 mg/kg, sc QD for 21 days; type: functional; details: po, 504 h, read-out: TGI, in the assay text read “po QD” for “sc QD”
Outline: as §1

[24] = tested on: Mus musculus; test: Toxicity in mouse at 240 mg/kg, po; details: in vivo
[25] = tested on: NCI-N87; test: Antitumor activity against human N87 cells xenografted athymic mouse at 30 mg/kg, sc QD for 14 days; type: functional; details: NCI-N87, po, 336 h, read-out: TGI, in the assay text read “po QD” for “sc QD”
Outline: as §1

[26] = tested on: HT-29; test: Antiproliferative activity against human HT29 cells

T1 sequence (P04626 whole entry): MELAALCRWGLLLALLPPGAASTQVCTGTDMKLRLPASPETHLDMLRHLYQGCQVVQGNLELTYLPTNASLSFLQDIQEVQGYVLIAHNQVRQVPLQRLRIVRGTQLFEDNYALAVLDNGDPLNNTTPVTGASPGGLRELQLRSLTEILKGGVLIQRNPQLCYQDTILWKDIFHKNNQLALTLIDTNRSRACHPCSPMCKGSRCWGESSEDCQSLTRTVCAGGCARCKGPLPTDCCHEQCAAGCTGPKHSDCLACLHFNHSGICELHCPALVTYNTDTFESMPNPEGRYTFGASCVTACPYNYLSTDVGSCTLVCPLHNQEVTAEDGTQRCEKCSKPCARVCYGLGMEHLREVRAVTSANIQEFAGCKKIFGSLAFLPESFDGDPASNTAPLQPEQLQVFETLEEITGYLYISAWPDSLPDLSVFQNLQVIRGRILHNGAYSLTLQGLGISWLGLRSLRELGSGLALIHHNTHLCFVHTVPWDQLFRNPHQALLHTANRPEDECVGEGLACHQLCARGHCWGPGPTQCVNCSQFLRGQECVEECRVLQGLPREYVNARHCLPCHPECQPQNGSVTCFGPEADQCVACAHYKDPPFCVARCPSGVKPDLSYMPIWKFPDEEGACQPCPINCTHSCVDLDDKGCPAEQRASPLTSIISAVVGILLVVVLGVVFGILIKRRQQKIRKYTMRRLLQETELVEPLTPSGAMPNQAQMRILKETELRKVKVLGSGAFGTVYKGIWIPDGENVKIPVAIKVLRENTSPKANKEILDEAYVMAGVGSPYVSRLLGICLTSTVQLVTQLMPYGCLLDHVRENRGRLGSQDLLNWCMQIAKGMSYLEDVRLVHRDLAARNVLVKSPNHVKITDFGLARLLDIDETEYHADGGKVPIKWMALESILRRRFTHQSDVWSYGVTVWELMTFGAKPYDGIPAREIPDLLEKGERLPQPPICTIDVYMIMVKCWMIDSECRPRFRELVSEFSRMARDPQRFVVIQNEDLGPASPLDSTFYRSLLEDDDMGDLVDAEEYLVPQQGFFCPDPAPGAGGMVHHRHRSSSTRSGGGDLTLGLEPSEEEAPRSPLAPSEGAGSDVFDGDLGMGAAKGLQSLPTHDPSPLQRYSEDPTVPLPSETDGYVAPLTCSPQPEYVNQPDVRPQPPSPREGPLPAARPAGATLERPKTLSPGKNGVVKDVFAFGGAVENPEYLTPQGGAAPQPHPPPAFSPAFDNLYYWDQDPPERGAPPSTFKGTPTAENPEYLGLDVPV
Epidermal growth factor receptor, sequence (P00533 whole entry): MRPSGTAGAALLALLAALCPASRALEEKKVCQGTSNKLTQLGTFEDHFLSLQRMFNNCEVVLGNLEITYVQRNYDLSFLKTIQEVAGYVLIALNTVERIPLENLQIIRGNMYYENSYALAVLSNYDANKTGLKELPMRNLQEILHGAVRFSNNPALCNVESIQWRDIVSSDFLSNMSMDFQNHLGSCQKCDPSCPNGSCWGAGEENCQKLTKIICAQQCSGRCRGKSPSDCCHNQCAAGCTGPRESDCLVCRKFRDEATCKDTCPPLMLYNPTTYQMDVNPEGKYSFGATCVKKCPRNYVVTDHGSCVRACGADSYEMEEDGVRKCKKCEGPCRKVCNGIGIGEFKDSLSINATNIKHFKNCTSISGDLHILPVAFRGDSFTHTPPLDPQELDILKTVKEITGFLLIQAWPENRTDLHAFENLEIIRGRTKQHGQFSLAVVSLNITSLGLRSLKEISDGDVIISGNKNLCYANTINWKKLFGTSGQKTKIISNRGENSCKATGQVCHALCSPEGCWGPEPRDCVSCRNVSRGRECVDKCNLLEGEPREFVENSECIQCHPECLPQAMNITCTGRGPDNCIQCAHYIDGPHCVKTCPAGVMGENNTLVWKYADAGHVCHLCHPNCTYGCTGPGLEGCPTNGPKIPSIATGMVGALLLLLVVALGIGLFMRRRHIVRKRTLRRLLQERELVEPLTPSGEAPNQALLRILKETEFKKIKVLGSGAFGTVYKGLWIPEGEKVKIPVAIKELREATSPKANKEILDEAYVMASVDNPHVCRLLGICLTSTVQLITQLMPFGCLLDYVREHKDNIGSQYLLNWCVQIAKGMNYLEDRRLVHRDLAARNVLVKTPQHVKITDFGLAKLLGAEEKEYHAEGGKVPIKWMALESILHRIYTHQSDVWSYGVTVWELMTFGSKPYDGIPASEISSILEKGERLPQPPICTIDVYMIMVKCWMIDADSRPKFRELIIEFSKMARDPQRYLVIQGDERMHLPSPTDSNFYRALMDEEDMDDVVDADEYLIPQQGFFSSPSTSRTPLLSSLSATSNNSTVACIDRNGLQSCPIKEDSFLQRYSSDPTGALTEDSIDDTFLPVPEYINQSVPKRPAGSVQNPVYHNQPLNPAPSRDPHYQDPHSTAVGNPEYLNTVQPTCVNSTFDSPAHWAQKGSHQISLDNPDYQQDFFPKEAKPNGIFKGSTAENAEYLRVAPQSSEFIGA

Cc1ccn2ncnc(Nc3ccc4c(cnn4Cc4cccnc4)c3)c12
IC50 [1]: 1800 nM | IC50 [2]: 250 nM

Fc1cccc(Cn2ncc3cc(Nc4ncnn5ccc(COC6CCNCC6)c45)ccc32)c1
Stability [3]: 0.02 nmol/min/mg | IC50 [4]: 330 nM | IC50 [1]: 73 nM | IC50 [2]: 70 nM | IC50 [5]: 6000 nM

COc1cn2ncnc(Nc3ccc4c(cnn4Cc4cccc(F)c4)c3)c2c1COC[C@@H]1CNCCO1
IC50 [4]: 3400 nM | IC50 [1]: 430 nM | IC50 [2]: 250 nM

C[C@@H](c1cccc(F)c1)n1ncc2cc(Nc3ncnn4ccc(COC[C@@H]5CNCCO5)c34)ccc21
IC50 [1]: 400 nM | IC50 [2]: 510 nM

Fc1cccc(Cn2ncc3cc(Nc4ncnn5ccc(COC[C@@H]6CNCCO6)c45)ccc32)c1
Stability [3]: 0.07 nmol/min/mg | inhibition in vivo at 60 mg/kg [6]: 51% | IC50 [7]: > 5000 nM | inhibition in vivo at 120 mg/kg [8]: 71% | fraction unbound at 10 µM [9]: 0.026 | IC50 [4]: 83 nM | IC50 [1]: 61 nM | Papp [10]: 6.4 ×10⁻⁶ cm/s | IC50 [11]: > 10000 nM | IC50 [12]: > 50000 nM | AUC [13]: 29 µM·h | inhibition in vivo at 30 mg/kg [14]: 21% | IC50 [15]: 6500 nM | IC50 [2]: 55 nM | concentration at 4 h [16]: 5.8 µM | Activity [17]: Non-toxic | inhibition in vivo at 60 mg/kg [18]: 55% | IC50 [5]: 8700 nM | Activity [19]: Dose-dependent effect | IC50 [20]: > 50000 nM | inhibition in vivo at 120 mg/kg [21]: 70% | inhibition in vivo at 240 mg/kg [22]: 111% | inhibition in vivo at 240 mg/kg [23]: 91% | Activity [24]: Non-toxic | inhibition in vivo at 30 mg/kg [25]: 28%

C[C@@H](c1ccccc1)n1ncc2cc(Nc3ncnn4ccc(COC[C@@H]5CNCCO5)c34)ccc21
IC50 [4]: 2200 nM | IC50 [1]: 690 nM | IC50 [2]: 850 nM

c1cncc(Cn2ncc3cc(Nc4ncnn5ccc(COC[C@@H]6CNCCO6)c45)ccc32)c1
IC50 [4]: 550 nM | IC50 [1]: 810 nM | IC50 [2]: 410 nM

OCc1ccn2ncnc(Nc3ccc4c(cnn4Cc4cccc(F)c4)c3)c12
IC50 [26]: > 10000 nM | IC50 [4]: 7400 nM | IC50 [1]: 120 nM | IC50 [2]: 110 nM

Fc1cccc(Cn2ncc3cc(Nc4ncnn5ccc(COCC6CNCCOC6)c45)ccc32)c1 (stereo not drawn)
IC50 [4]: 2000 nM | IC50 [1]: 210 nM | IC50 [2]: 140 nM | IC50 [5]: > 10000 nM

O=C(O)COCc1ccn2ncnc(Nc3ccc4c(cnn4Cc4cccc(F)c4)c3)c12
IC50 [4]: > 10000 nM | IC50 [1]: 30 nM | IC50 [2]: 18 nM | IC50 [5]: > 10000 nM

Fc1cccc(Cn2ncc3cc(Nc4ncnn5ccc(COC[C@H]6CCCNC6)c45)ccc32)c1
IC50 [4]: 980 nM | IC50 [1]: 190 nM | IC50 [2]: 170 nM | IC50 [5]: 7400 nM

Fc1cccc(Cn2ncc3cc(Nc4ncnn5ccc(COC[C@H]6CNCCO6)c45)ccc32)c1
IC50 [4]: 130 nM | IC50 [1]: 83 nM | IC50 [2]: 60 nM | IC50 [5]: > 10000 nM

Fc1cccc(Cn2ncc3cc(Nc4ncnn5ccc(COCC6CCNCC6)c45)ccc32)c1
IC50 [4]: 720 nM | IC50 [1]: 130 nM | IC50 [2]: 120 nM | IC50 [5]: 4900 nM

c1ccc(Cn2ncc3cc(Nc4ncnn5ccc(COC[C@@H]6CNCCO6)c45)ccc32)nc1
IC50 [4]: 240 nM | IC50 [1]: 500 nM | IC50 [2]: 380 nM

Cc1ccn2ncnc(Nc3ccc4c(cnn4Cc4cccc(F)c4)c3)c12
IC50 [26]: > 10000 nM | Stability [3]: 0.14 nmol/min/mg | IC50 [4]: 380 nM | IC50 [1]: 81 nM | IC50 [2]: 88 nM

COC(=O)COCc1ccn2ncnc(Nc3ccc4c(cnn4Cc4cccc(F)c4)c3)c12
IC50 [4]: 1700 nM | IC50 [1]: 460 nM | IC50 [2]: 280 nM

Fc1cccc(COc2ccc(Nc3ncnn4ccc(COC[C@@H]5CNCCO5)c34)cc2Cl)c1
IC50 [4]: 610 nM

NCCCOCc1ccn2ncnc(Nc3ccc4c(cnn4Cc4cccc(F)c4)c3)c12
Stability [3]: 0.01 nmol/min/mg | IC50 [4]: 640 nM | IC50 [1]: 64 nM | IC50 [2]: 60 nM | IC50 [5]: 7400 nM

Cc1ccn2ncnc(Nc3ccc4[nH]ncc4c3)c12
IC50 [1]: 210 nM | IC50 [2]: > 1000 nM

Cc1ccn2ncnc(Nc3ccc(F)c(Cl)c3)c12
IC50 [2]: > 1000 nM

Fc1cccc(Cn2ncc3cc(Nc4ncnn5ccc(COC[C@@H]6COCCN6)c45)ccc32)c1
IC50 [4]: 3000 nM | IC50 [1]: 640 nM | IC50 [2]: 590 nM | IC50 [5]: > 10000 nM

Cc1ccn2ncnc(Nc3ccc4c(cnn4Cc4ccccn4)c3)c12
IC50 [1]: 200 nM | IC50 [2]: 310 nM

NCCCCOCc1ccn2ncnc(Nc3ccc4c(cnn4Cc4cccc(F)c4)c3)c12
IC50 [1]: 160 nM | IC50 [2]: 130 nM

Cc1ccn2ncnc(Nc3ccc(OCc4cccc(F)c4)c(Cl)c3)c12
IC50 [1]: 250 nM | IC50 [2]: 430 nM

C[C@H](c1cccc(F)c1)n1ncc2cc(Nc3ncnn4ccc(COC[C@@H]5CNCCO5)c34)ccc21
IC50 [4]: 130 nM | IC50 [1]: 68 nM | IC50 [2]: 41 nM

NC(=O)COCc1ccn2ncnc(Nc3ccc4c(cnn4Cc4cccc(F)c4)c3)c12
IC50 [4]: 1700 nM | IC50 [1]: 140 nM | IC50 [2]: 110 nM | IC50 [5]: > 10000 nM

COCCOCc1ccn2ncnc(Nc3ccc4c(cnn4Cc4cccc(F)c4)c3)c12
IC50 [2]: 420 nM

Cc1ccn2ncnc(Nc3ccc4c(cnn4Cc4ccccc4)c3)c12
IC50 [1]: 86 nM | IC50 [2]: 110 nM

NCCOCc1ccn2ncnc(Nc3ccc4c(cnn4Cc4cccc(F)c4)c3)c12
IC50 [4]: 1700 nM | IC50 [5]: 8300 nM

C[C@H](c1ccccc1)n1ncc2cc(Nc3ncnn4ccc(COC[C@@H]5CNCCO5)c34)ccc21
IC50 [4]: 660 nM | IC50 [1]: 120 nM | IC50 [2]: 130 nM

COCc1ccn2ncnc(Nc3ccc4c(cnn4Cc4cccc(F)c4)c3)c12
Stability [3]: 0.24 nmol/min/mg | IC50 [1]: 340 nM | IC50 [2]: 420 nM

CN(C)CCCOCc1ccn2ncnc(Nc3ccc4c(cnn4Cc4cccc(F)c4)c3)c12
Stability [3]: 0.12 nmol/min/mg | IC50 [1]: 620 nM | IC50 [2]: 560 nM
